Measured values reported in PubChem BioAssay.
The source made the active and inactive calls.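 The calls were made as follows, unless noted: active = fluorescence slope higher than the sample average by over 3 SD (cut at about -0.22 in these data, passing the limit was not always enough); inactive = the rest.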

Experiments:
[1] = inhibitors of TNFa-induced NFkB p65 translocation, primary screen, imaging, HUVEC, MLSMR starter and 10KST1 sets (AID 438;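 active = inhibition above 20% together with a positive visual image hit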;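 also: compound added about 3h40 before a 20 min TNFalpha stimulation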;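 as to inhibition: signal is the nuclear over cytoplasmic p65 intensity ratio per well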); settings: HUVEC TNFa-induced p65 nuclear translocation; cell count: measured here: nuclei count (cytotoxicity indicator), at 2.08 µM; inhibition: at 2 µM, stronger effect = higher value, 0% TNFa-plus-vehicle, 100% no-TNFa wells
[2] = inhibitors of E-selectin induction by TNFa, primary screen, imaging, HUVEC, immunofluorescence, MLSMR starter and 10KST1 sets (AID 487;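 active = visually confirmed hit in the image check and inhibition above 20%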;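 as to inhibition: signal is fraction of cell area covered by stained E-selectin grains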;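 as to nuclei count: 100% = median nuclei count of all wells on the same plate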); settings: HUVEC TNFalpha-induced E-selectin immunofluorescence imaging, at 2 µM; inhibition: stronger effect = higher value; nuclei count: measured here: cell number, toxicity
[3] = DUSP6 inhibitors restoring Erk phosphorylation by chemical complementation, primary imaging in DUSP6-transfected HeLa (AID 609;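 active = compounds giving at least 50% inhibition in the cell-based MKP-3 phosphatase rescue imaging test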;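 as to inhibition: phospho-Erk level distribution per well compared with pooled transfected vehicle control wells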); settings: HeLa MKP-3 transfected, phospho-Erk imaging KS statistic, at 10 µM, cells stimulated with TPA for 15 min
[4] = target: Dual specificity protein phosphatase 6 (Homo sapiens) (UniProt Q16828); assay: as above; settings: HeLa MKP-3 transfected, phospho-Erk imaging KS statistic; at 10 µM; stronger effect = higher value; cells stimulated with TPA for 15 min
[5] = target: Voltage-gated potassium channel subunit beta-2 (Rattus norvegicus) (UniProt P62483); assay: KvBeta enzyme negative modulators, primary screen, biochemical, NADPH fluorescence (AID 622); settings: recombinant KvBeta, 4-cyanobenzaldehyde reduction, at 10 µM, stronger effect = higher value;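 also: slope of raw intensity against log time taken from 70 to 1610 s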
[6] = target: Voltage-gated potassium channel subunit beta-2 (Rattus norvegicus) (UniProt P62483); assay: KvBeta positive modulators, primary screen, biochemical, NADPH fluorescence (AID 623;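 active = NADPH fluorescence slope more negative than the mean of all samples by about 3 SD, 99.7% confidence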;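 also: fluorescence intensity change per second fitted from 20 to 320 s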); settings: Recombinant KvBeta, NADPH fluorescence decrease slope, 10 min; at 10 µM; stronger effect = lower value
[7] = target: Muscarinic acetylcholine receptor M4 (Homo sapiens) (UniProt P08173); assay: compounds altering M4/GIRK thallium flux, either direction, primary screen, M4 allosteric agonist project, cell-based, HEK293 M4/GIRK, BTC-AM (AID 625;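 active = fluorescence slope after compound addition differing from the mean of all tested samples at 99.7% confidence, mostly higher but some lower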;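 also: thallium influx through GIRK channels coupled to M4 in HEK293 cells with BTC-AM dye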); settings: at 10 µM, actives lie on both sides
Outline: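 Material: HEK293 cells with M4 receptor and GIRK channels; Times: cells overnight at 37 °C, BTC-AM loading 1 h, reads 2 min total; Technique: kinetic BTC-AM fluorescence sampled at 1 Hz, 10 s pre-addition baseline; Read-out basis: slope over 15–24 s of trace normalized to starting intensity; Controls: carbachol positive, DMSO negative.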

[8] = inhibitors of larval lipid processing in zebrafish, primary screen, whole organism, PED6 fluorescence, gall bladder and intestine (AID 686;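 active = a full or partial loss of lipid-probe fluorescence in the fish gall bladder, intestine or both, judged by eye; inactive = no fluorescence loss, or compound toxic to the fish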;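 also: larvae 5 to 7 days old with five fish per well; signal comes from phospholipase A2 cleavage of quenched PED6 carried via bile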); settings: Zebrafish larvae PED6 lipid processing, fluorescence scoring; screened at 20 µM (by protocol)
Outline: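 Incubation: overnight exposure of larvae to compound plus PED6 / Test system: live zebrafish larvae aged 5-7 days, whole organism / Amount: 5 larvae per well / Read-out basis: visual per-well fluorescence inhibition score / Signal: visual fluorescence microscopy scoring of gall bladder, gut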

[9] = inhibitors of Chlamydomonas gravitaxis, primary screen, whole organism, Chlamydomonas reinhardtii, WT vs cilia-less mutant, absorbance, 96-well (AID 463189;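 active = inhibition at or above 50% relative to wild type and mutant plate controls; inactive = inhibition below 50%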;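 also: 0% = wild type cc124 cells in DMSO and 100% = ciliumless bld1 mutant cells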); settings: OD600 absorbance, 2 days, at 10 µM, stronger effect = higher value
[10] = measured here: cell density z-score
[11] = measured here: nuclear c-Myc green intensity z-score
[12] = measured here: nuclear pErk red intensity z-score, stronger effect = higher value

Chain of Dual specificity protein phosphatase 6 (Homo sapiens) (Q16828 whole entry, looked up): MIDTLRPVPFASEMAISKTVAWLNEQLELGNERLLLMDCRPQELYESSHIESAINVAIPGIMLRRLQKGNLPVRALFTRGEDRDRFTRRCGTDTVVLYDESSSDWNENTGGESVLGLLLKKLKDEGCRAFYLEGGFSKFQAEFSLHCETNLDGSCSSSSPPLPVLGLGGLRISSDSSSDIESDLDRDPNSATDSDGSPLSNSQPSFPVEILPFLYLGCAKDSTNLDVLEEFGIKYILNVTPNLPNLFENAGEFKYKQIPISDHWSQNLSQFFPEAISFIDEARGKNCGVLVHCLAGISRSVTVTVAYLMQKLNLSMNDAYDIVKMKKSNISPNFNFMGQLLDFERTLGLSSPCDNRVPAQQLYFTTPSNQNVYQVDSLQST
Chain of Voltage-gated potassium channel subunit beta-2 (Rattus norvegicus) (P62483 whole entry, looked up): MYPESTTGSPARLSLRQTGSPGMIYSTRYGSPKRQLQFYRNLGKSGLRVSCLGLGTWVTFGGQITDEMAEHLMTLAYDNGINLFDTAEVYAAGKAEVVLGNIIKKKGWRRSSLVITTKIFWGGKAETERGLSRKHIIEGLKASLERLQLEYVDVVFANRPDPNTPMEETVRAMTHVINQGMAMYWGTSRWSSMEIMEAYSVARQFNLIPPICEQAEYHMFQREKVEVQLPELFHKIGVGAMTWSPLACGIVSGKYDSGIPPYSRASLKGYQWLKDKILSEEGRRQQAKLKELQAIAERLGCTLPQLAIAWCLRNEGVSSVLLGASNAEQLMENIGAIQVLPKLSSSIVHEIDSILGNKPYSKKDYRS
Chain of Muscarinic acetylcholine receptor M4 (Homo sapiens) (P08173 whole entry, looked up): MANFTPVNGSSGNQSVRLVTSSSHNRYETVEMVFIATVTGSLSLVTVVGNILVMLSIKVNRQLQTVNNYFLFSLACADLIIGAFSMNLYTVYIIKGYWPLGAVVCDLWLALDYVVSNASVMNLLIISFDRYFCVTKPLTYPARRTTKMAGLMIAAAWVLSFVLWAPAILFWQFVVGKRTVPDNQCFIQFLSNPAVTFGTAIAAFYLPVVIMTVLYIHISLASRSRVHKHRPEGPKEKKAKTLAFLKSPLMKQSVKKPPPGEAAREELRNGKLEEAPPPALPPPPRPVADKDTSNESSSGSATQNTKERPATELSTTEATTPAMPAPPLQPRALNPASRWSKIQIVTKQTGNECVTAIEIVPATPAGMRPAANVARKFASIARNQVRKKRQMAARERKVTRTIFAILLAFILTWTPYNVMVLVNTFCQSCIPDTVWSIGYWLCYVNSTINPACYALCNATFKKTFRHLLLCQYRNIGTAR

Row | Structure (SMILES) | cell count [1] | inhibition [1] | inhibition [2] | nuclei count [2] | z-score [3, 10] | z-score [3, 11] | z-score [3, 12] | inhibition [4] | fluorescence slope [5] | NADPH fluorescence slope [6] | fluorescence slope [7] | outcome [8] | inhibition [9]
1 | CCCc1nc(N2CCCC2)c(C#N)c2c1CCCC2 | 605 | -1.2% (inactive) | -118% (inactive) | 141% | -1.08 | 0.0644 | -0.444 | -5.81% (inactive) | -0.448 (inactive) | -9.6e-05 (inactive) | 0.00554 (inactive) | inactive | 4.3% (inactive)
2 | CN1Cc2c(N3CCOCC3)nc(SCc3ccccc3)c(C#N)c2CC1(C)C | 524 | -3.1% (inactive) | -101% (inactive) | 134% | -1.78 | -0.223 | -1.03 | -0.584% (inactive) | -0.496 (inactive) | -7.5e-06 (inactive) | 0.00495 (inactive) | inactive | 17.9% (inactive)
3 | C=CC[N+](C)(C)CCCNC(=O)/C=N/O | 665 | -3.3% (inactive) | -22.3% (inactive) | 164% | 0.15 | -0.161 | -1.51 | -9.53% (inactive) | -0.482 (inactive) | -4.6e-05 (inactive) | 0.00537 (inactive) | inactive | -5.25% (inactive)
4 | CCCCC(CCC(=O)Nc1ccc(C(=O)OCC)cc1)C(=O)O (stereo unspecified) | 378 | -11.3% (inactive) | -153% (inactive) | 159% | -0.634 | -1.85 | 0.598 | -0.608% (inactive) | -0.468 (inactive) | -0.000129 (inactive) | 0.00338 (inactive) | inactive | 5.13% (inactive)
5 | O=C1CC(NCc2ccncc2)C(=O)N1c1ccc(Cl)cc1 (stereo unspecified) | 479 | 2.2% (inactive) | -20.1% (inactive) | 150% | 0.96 | -0.274 | -0.794 | 2.71% (inactive) | -0.464 (inactive) | -3.3e-05 (inactive) | 0.00465 (inactive) | inactive | 25.9% (inactive)
6 | CN(C)c1ccc(NC(=O)c2sc(SCC(=O)Nc3nccs3)nc2N)cc1 | 700 | -11.3% (inactive) | 0.8% (inactive) | 179% | -1.08 | 1.63 | 0.495 | 1.98% (inactive) | -0.491 (inactive) | -9e-05 (inactive) | 0.00686 (inactive) | inactive | -7.49% (inactive)
7 | Nc1c2c(nc3ccccc13)N(c1ccccc1)CC2 | 585 | 0.4% (inactive) | 60.7% (active) | 92.9% | 0.356 | -0.531 | -0.713 | -2.09% (inactive) | -0.0969 (active) | -1.3e-05 (inactive) | 0.00425 (inactive) | inactive; toxic | 15.7% (inactive)
8 | CSc1nc(N)nc(SCC(=O)C23CC4CC(CC(C4)C2)C3)c1C#N | 491 | 2.8% (inactive) | -70.2% (inactive) | 94.4% | -0.797 | 0.314 | -0.79 | 15.9% (inactive) | -0.334 (inactive) | -1.7e-05 (inactive) | 0.00876 (inactive) | inactive | 35.9% (inactive)
9 | COC(=O)c1c(C)[nH]c(C(=O)OCc2ccc(F)cc2)c1C | 693 | -3.8% (inactive) | 50.5% (inactive) | 160% | -0.559 | -1.43 | -0.0192 | 7.21% (inactive) | -0.461 (inactive) | -1.9e-05 (inactive) | 0.00635 (inactive) | inactive | 80.6% (active)
10 | Cc1cc(=O)n(CCC(=O)O)c2ccccc12 | 722 | -2.6% (inactive) | -33.8% (inactive) | 175% | 1.44 | -0.504 | -1.75 | 5.95% (inactive) | -0.48 (inactive) | -8.8e-05 (inactive) | 0.0062 (inactive) | inactive | -13% (inactive)
11 | CCOC(=O)N1CCN(C2OC(=O)c3ccccc32)CC1 (stereo unspecified) | 380 | 0.8% (inactive) | -125% (inactive) | 146% | -0.546 | -0.533 | -0.506 | 24.4% (inactive) | -0.459 (inactive) | -0.000295 (inactive) | 0.00469 (inactive) | inactive; toxic | 14% (inactive)
12 | COc1ccc(/C(O)=C2/C(=O)C(=O)N(Cc3ccco3)C2c2cccs2)cc1 (stereo unspecified) | 651 | 89.9% (active) | -68.9% (inactive) | 157% | 1.37 | -0.407 | -1.07 | 3.42% (inactive) | -0.435 (inactive) | -4.8e-05 (inactive) | 0.00532 (inactive) | inactive | 1.62% (inactive)
13 | Cc1cc(C)n(-c2c(F)c(F)c(CN3CCCCC3)c(F)c2F)n1 | 557 | 6.8% (inactive) | 29.4% (inactive) | 107% | -0.661 | 0.711 | -1.05 | 17.8% (inactive) | -0.349 (inactive) | 1.9e-06 (inactive) | 0.00483 (inactive) | inactive | 26% (inactive)
14 | O=C1C=C(N2CCN(C3=CC(=O)CCC3)CC2)CCC1 | 493 | -0.4% (inactive) | 4.1% (inactive) | 100% | -1.82 | 2.6 | 0.89 | -0.233% (inactive) | -0.469 (inactive) | -6.9e-05 (inactive) | 0.00636 (inactive) | inactive | -18.9% (inactive)
15 | Cn1c(NCCCO)nc2c1c(=O)n(Cc1ccccc1F)c(=O)n2C | 691 | -14.5% (inactive) | -160% (inactive) | 167% | -0.594 | -1.48 | 0.588 | 1.9e-07% (inactive) | -0.512 (inactive) | -3.1e-05 (inactive) | 0.00567 (inactive) | inactive | 7.04% (inactive)
16 | COc1ccc(-c2nc3c(Br)c(N)c(Br)cc3o2)cc1 | 497 | -7.6% (inactive) | -77.2% (inactive) | 140% | 0.844 | -1.44 | 0.173 | -1.98% (inactive) | -0.404 (inactive) | -2.1e-05 (inactive) | 0.0064 (inactive) | inactive | 14.6% (inactive)
17 | Cc1c(Cl)cccc1N1C(=O)C2ON(c3ccccc3)C(c3cccnc3)C2C1=O (stereo unspecified) | 542 | -6.8% (inactive) | 9.6% (inactive) | 83.2% | 0.393 | 0.964 | -1.74 | 6.04% (inactive) | -0.497 (inactive) | -1.3e-05 (inactive) | 0.00557 (inactive) | inactive | 20% (inactive)
18 | CCCCCCOc1ccc(C(=O)n2cnc(N)n2)cc1 | 664 | -4.5% (inactive) | -26.7% (inactive) | 174% | 0.344 | 0.534 | -0.706 | -5.95% (inactive) | -0.508 (inactive) | -7.5e-05 (inactive) | 0.00638 (inactive) | inactive | 0.29% (inactive)
19 | COc1ccc(-c2nn(C)c(=O)c3ccccc23)cc1NS(C)(=O)=O | 373 | -6.1% (inactive) | -7.8% (inactive) | 104% | -0.517 | 0.9 | -0.714 | 11.9% (inactive) | -0.509 (inactive) | 1.7e-05 (inactive) | 0.00473 (inactive) | inactive | -10.8% (inactive)
20 | Nc1nc2n(n1)C(c1cccs1)CC(c1ccc(Br)cc1)N2 (stereo unspecified) | 409 | -1% (inactive) | -13.7% (inactive) | 149% | -0.806 | 0.38 | 0.438 | 5.65% (inactive) | -0.443 (inactive) | -9.3e-05 (inactive) | 0.0057 (inactive) | inactive | 21.9% (inactive)
21 | O=c1cc(O)nc2n1CCCS2 | 698 | 0.1% (inactive) | 56.2% (inactive) | 144% | 1.6 | 0.755 | 0.757 | -9.53% (inactive) | -0.418 (inactive) | -5.5e-05 (inactive) | 0.00444 (inactive) | inactive | 0.661% (inactive)
22 | Cn1c(CSc2ncn[nH]2)nc2ccccc21 | 537 | -6.4% (inactive) | -75.5% (inactive) | 122% | -3.21 | 1.73 | 1.28 | 20.2% (inactive) | -0.49 (inactive) | -0.000116 (inactive) | 0.00416 (inactive) | inactive | -14.5% (inactive)
23 | Cc1cc(=O)oc2ccc(OCC(=O)N3CCc4ccccc43)cc12 | 630 | -1.2% (inactive) | -32.9% (inactive) | 180% | -1.93 | 0.803 | 1.57 | -2.29% (inactive) | -0.478 (inactive) | -7.1e-05 (inactive) | 0.00705 (inactive) | inactive | 1.65% (inactive)
24 | CCCCC(=O)C1CCN(Cc2ccccc2)CC1 | 371 | -0.5% (inactive) | 19.3% (inactive) | 177% | 0.378 | 0.471 | 0.337 | -0.584% (inactive) | -0.469 (inactive) | -0.000111 (inactive) | 0.00375 (inactive) | inactive; toxic | 126% (active)
25 | COc1cccc(C(=O)Nc2ccc(-c3nnc(-c4ccco4)o3)cc2)c1 | 684 | 6.3% (inactive) | 25.7% (inactive) | 158% | -0.186 | 0.958 | -0.649 | 1.63% (inactive) | -0.476 (inactive) | -4.6e-05 (inactive) | 0.00624 (inactive) | inactive | -6.98% (inactive)
26 | N#Cc1c2c(c(-c3ccccc3)[nH]c1=O)CCCC2 | 580 | -9.4% (inactive) | -88.6% (inactive) | 140% | -0.665 | -0.156 | -4.21 | 16.5% (inactive) | -0.377 (inactive) | -0.000105 (inactive) | 0.00448 (inactive) | inactive | -4.11% (inactive)
27 | N/C(=N\S(=O)(=O)c1ccc(Cl)s1)c1ccccc1 | 671 | -8.3% (inactive) | -77.1% (inactive) | 150% | 1.62 | -1.89 | -1.41 | 7.83% (inactive) | -0.473 (inactive) | -4.6e-05 (inactive) | 0.00465 (inactive) | inactive | 19.3% (inactive)
